Measurements from PubChem BioAssay AID504524 (Sanford-Burnham Center for Chemical Genomics, 2011).
The source made the active and inactive calls.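 The calls were made as follows: active = mean EC50 below 10 µM; inactive = the rest.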

Molecular target: Apelin receptor (Homo sapiens) (UniProt P35414)
Experiment: APJ receptor agonists, beta-arrestin recruitment, SAR follow-up, cell-based, CHO-K1 AGTRL-1, PathHunter luminescence, set 5 (AID 504524)
Settings: CHO-K1 AGTRL-1 PathHunter beta-arrestin
How it was run: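 Test system: CHO-K1 cells, APJ and β-arrestin complementation reporter | Dosing: Dose-response compound series | Schedule: Overnight seeding, 90 min exposure at 25 °C, 60 min detection | Technique: Luminescence from β-galactosidase fragment complementation, PathHunter detection reagent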

Chain of Apelin receptor (Homo sapiens) (P35414 whole entry, looked up): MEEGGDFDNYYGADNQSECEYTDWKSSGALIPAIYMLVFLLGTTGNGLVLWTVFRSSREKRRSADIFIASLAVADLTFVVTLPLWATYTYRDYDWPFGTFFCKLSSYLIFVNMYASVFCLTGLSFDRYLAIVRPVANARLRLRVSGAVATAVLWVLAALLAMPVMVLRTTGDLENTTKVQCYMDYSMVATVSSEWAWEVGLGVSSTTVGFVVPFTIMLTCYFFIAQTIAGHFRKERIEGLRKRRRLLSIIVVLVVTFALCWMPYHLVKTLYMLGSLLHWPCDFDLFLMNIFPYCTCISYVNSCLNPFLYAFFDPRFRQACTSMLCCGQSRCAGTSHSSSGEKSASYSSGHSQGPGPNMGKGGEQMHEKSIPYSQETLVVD

EC50 | Structure (SMILES)
2.61 µM | CC1=CC(=O)C(C2CCCCC2)=C/C1=N\OS(=O)(=O)c1cccc(Cl)c1
10 µM | CC1=CC(=O)C(C(C)(C)C)=C/C1=N\OS(=O)(=O)c1cn(C)cn1
6.5 µM | CC1=CC(=O)C(C2CCCCC2)=C/C1=N\OS(=O)(=O)c1ccccc1Cl
5.23 µM | COc1cccc(S(=O)(=O)O/N=C2\C=C(C(C)C)C(=O)C=C2C)c1
6.03 µM | CC1=CC(=O)C(C2CCCCC2)=C/C1=N/OS(=O)(=O)c1cccc(Br)c1
inactive | CC1=CC(=O)C(C(C)(C)C)=C/C1=N/OS(=O)(=O)c1cccc(Br)c1
3.21 µM | CC1=CC(=O)C(C(C)(C)C)=C/C1=N/OS(=O)(=O)c1cccc(C#N)c1
inactive | CC1=CC(=O)C(C(C)C)=C/C1=N\OS(=O)(=O)c1cn(C)cn1
1.96 µM | CC1=CC(=O)C(C(C)C)=C/C1=N/OS(=O)(=O)c1cccc(C#N)c1
7.8 µM | CC1=CC(=O)C(C(C)(C)C)=C/C1=N\OS(=O)(=O)c1cccc(Cl)c1
9.59 µM | CC1=CC(=O)C(C(C)(C)C)=C/C1=N/OS(=O)(=O)c1cccc(C)c1
3.17 µM | CC1=CC(=O)C(C(C)C)=C/C1=N\OS(=O)(=O)c1cccc(Cl)c1
8.69 µM | CC1=CC(=O)C(C(C)(C)C)=C/C1=N\OS(=O)(=O)c1ccccc1Cl
> 79 µM (inactive) | Cc1cc(O)c(C(C)(C)C)cc1N=O
> 79 µM (inactive) | Cc1cc(N=O)c(C(C)C)cc1O
3.16 µM | CC1=CC(=O)C(C(C)C)=C/C1=N/OS(=O)(=O)c1cccc(Br)c1

EC50 | Structure (SMILES)
5.49 µM | CC1=CC(=O)C(C2CCCCC2)=C/C1=N/OS(=O)(=O)c1cccc(C)c1
5.53 µM | COc1cccc(S(=O)(=O)O/N=C2\C=C(C3CCCCC3)C(=O)C=C2C)c1
inactive | CC1=CC(=O)C(C(C)(C)C)=C/C1=N\OS(=O)(=O)C1CCCCC1
> 79 µM (inactive) | O=C1C=CC(=NOS(=O)(=O)c2ccccc2)C=C1c1ccccc1
1.94 µM | CC1=CC(=O)C(C(C)C)=C/C1=N\OS(=O)(=O)c1ccccc1Cl
6.36 µM | CC1=CC(=O)C(C2CCCCC2)=C/C1=N\OS(=O)(=O)c1cn(C)cn1
3.59 µM | CC1=CC(=O)C(C2CCCCC2)=C/C1=N\OS(=O)(=O)c1c(Cl)cccc1Cl
4.96 µM | CC(C)C1=CC(=NOS(=O)(=O)c2ccccc2)C=CC1=O
5.13 µM | CC1=CC(=O)C(C2CCCCC2)=C/C1=N/OS(=O)(=O)c1cccc(C#N)c1
> 79 µM (inactive) | N#Cc1ccc(S(=O)(=O)ON=C2C=CC(=O)C(c3ccccc3)=C2)cc1
inactive | CC1=CC(=O)C(C(C)C)=C/C1=N\OS(=O)(=O)C1CCCCC1
7.9 µM | CC1=CC(=O)C(C(C)(C)C)=C/C1=N\OS(=O)(=O)c1c(Cl)cccc1Cl
3.53 µM | CC1=CC(=O)C(C(C)C)=C/C1=N\OS(=O)(=O)c1c(Cl)cccc1Cl
7.96 µM | COc1cccc(S(=O)(=O)O/N=C2\C=C(C(C)(C)C)C(=O)C=C2C)c1
5.68 µM | CC1=CC(=O)C(C(C)C)=C/C1=N/OS(=O)(=O)c1cccc(C)c1
